In ChEMBL document CHEMBL2346559, “Optimization of benzoxazole-based inhibitors of Cryptosporidium parvum inosine 5'-monophosphate dehydrogenase” (J Med Chem, 2013):

What was measured:
[1] = test system: Toxoplasma gondii; assay: Antiparasitic activity against transgenic Toxoplasma gondii expressing Cryptosporidium parvum IMPDH; format: functional, organism-based
Procedure, shortened: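 Engineered T. gondii strain that depends on CpIMPDH for guanine nucleotide synthesis, run alongside the wild-type RH strain, whose native eukaryotic IMPDH also gauges host-cell cytotoxicity. Antiparasitic EC50 is the average of three independent determinations unless otherwise stated, with some values from two determinations.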

[2] = target: T1, Inosine-5'-monophosphate dehydrogenase (Cryptosporidium parvum) (UniProt Q8T6T2)
T1 sequence (whole entry): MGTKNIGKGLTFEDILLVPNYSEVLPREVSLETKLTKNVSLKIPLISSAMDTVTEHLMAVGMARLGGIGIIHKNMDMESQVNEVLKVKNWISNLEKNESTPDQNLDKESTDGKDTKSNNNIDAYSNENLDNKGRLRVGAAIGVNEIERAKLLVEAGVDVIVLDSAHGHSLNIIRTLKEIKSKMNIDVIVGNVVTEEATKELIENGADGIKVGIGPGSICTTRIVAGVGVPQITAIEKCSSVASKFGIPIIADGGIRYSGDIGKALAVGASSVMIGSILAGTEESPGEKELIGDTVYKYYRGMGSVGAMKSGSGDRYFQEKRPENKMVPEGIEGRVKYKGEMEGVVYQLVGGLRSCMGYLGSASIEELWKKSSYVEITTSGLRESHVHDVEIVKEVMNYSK

[3] = target: Inosine-5'-monophosphate dehydrogenase 2 (Homo sapiens, UniProt P12268); assay: Inhibition of human IMPDH2
[4] = target: T2, Inosine-5'-monophosphate dehydrogenase (Cryptosporidium parvum, UniProt Q8T6T2); assay: Inhibition of Cryptosporidium parvum N-terminal His6-tagged IMPDH-mediated NADH production expressed in Escherichia coli BL21(DE3) preincubated for 5 mins prior to substrate addition by fluorescence assay
T2 sequence (Q8T6T2 whole entry): T1 sequence (whole entry)

[5] = target: T1, Inosine-5'-monophosphate dehydrogenase (Cryptosporidium parvum); remark: listed apart in the source
[6] = target: T2, Inosine-5'-monophosphate dehydrogenase; assay: Inhibition of Cryptosporidium parvum N-terminal His6-tagged IMPDH-mediated NADH production expressed in Escherichia coli BL21(DE3) preincubated for 5 mins prior to substrate addition by fluorescence assay in presence of BSA
Procedure, shortened: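 Same CpIMPDH fluorescence assay (10 nM enzyme, 300 μM NAD, 150 μM IMP, pH 8.0 Tris buffer, 25 °C, 5 min inhibitor preincubation), run with 0.05% fatty-acid-free BSA added to gauge nonspecific protein binding. Quadruplicate points; IC50 averaged over three determinations.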

[7] = test system: Liver; assay: Half life in mouse liver microsomes by LC/MS/MS analysis in presence of NADPH; format: ADME, Microsome
Procedure, shortened: (§1)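 Incubation with mouse liver microsomes at 37 °C, with and without NADPH. Percent of compound remaining measured at several time points; half-life from a fit to first-order decay.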

[8] = test system: Liver; assay: Half life in mouse liver microsomes by LC/MS/MS analysis; format: ADME, Microsome; procedure, shortened: as §1

SMILES: CC(Oc1ccc(Cl)cc1Cl)C(=O)Nc1ccc2oc(-c3ccncc3)nc2c1 (stereo not given)
- EC50 [1]: 650 nM
- Kis [2]: 33 nM
- IC50 [3]: > 5 µM
- IC50 [4]: 44 nM
- Kis [5]: 58 nM
- IC50 [6]: 120 nM

SMILES: C[C@@H](C(=O)Nc1ccc2oc(-c3ccncc3)nc2c1)c1ccccc1
- EC50 [1]: 400 nM
- Kis [2]: 40 nM
- IC50 [3]: > 5 µM
- t1/2 [7]: 43 min
- t1/2 [8]: 130 min
- IC50 [4]: 22.3 nM
- Kis [5]: 100 nM
- IC50 [6]: 28 nM

SMILES: C[C@H](Oc1cccc2ccccc12)C(=O)Nc1ccc2oc(-c3cncs3)nc2c1
- EC50 [1]: 300 nM
- Kis [2]: 0.9 nM
- IC50 [3]: > 5 µM
- IC50 [4]: 2.7 nM
- Kis [5]: 1.6 nM
- IC50 [6]: 4 nM
